As usually defined, the Ki is a dissociation constant, usually derived from enzyme kinetics or from competition with a known ligand.

Test [1] addresses Neuronal acetylcholine receptor subunit alpha-7 (Rattus norvegicus, UniProt Q05941). Put plainly: Displacement of [125I]iodoMLA from alpha-7 nAChR in rat cerebral cortex. Format: tissue-based. A general note: Displacement assays read how much labelled ligand stays bound in the presence of the test substance.
The nature of test [2]: Displacement of [3H]epibatidine from nAChRalpha, beta in rat cerebral cortex. It counts as tissue-based. In outline:
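Washed male rat cerebral cortex homogenate, 3 mg wet weight, in 50 mM Tris pH 7.4 with NaCl, KCl, CaCl2 and MgCl2. 0.5 nM [3H]epibatidine with 10–12 compound concentrations, 1% DMSO final; 300 μM (–)-nicotine defined nonspecific binding. Incubated 4 h at room temperature, then filtered on PEI-soaked GF/B and counted. Nonlinear fit, at least three experiments.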

Test [3] relates to Mus musculus. Put plainly: Antagonism of nicotine-induced seizures in ICR mouse at 50 mg/kg, sc. More on the design: scale not given: the % may be the effect or the level left. It counts as functional. The note with it: route subcutaneous. In outline:
(§1)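 Mice given saline or analog s.c. 10 min before nicotine. Percentage of animals seizing recorded. Dose-response from at least 4 doses with at least 8 mice per dose; AD50 with confidence limits, or % effect at highest dose.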

Test [4] concerns Mus musculus. Put plainly: Antagonism of nicotine-induced antinociceptive effect in sc dosed mouse by tail flick assay. Format: functional. The method in brief: (§2)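 Mice given saline or analog s.c. at varied times before nicotine; tail-flick tested 5 min after nicotine. Baseline latency 2–4 s, cutoff 10 s. %MPE = (test−control)/(10−control)×100. 8–12 mice per dose, at least 4 doses; AD50 with confidence limits from dose-response, or % effect at top dose.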
Background: Thermal pain tests record how soon the animal reacts.

The subject of test [5] is Mus musculus. Put plainly: Antagonism of nicotine-induced effect in mouse at 20 mg/kg, sc by hot plate assay. It counts as functional. Set-up: scale not given: the % may be the effect or the level left. The note with it: route subcutaneous. In outline:
(§3)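 Hot plate held at 55.0 C, mice in a 10 cm glass cylinder. Two control latencies taken at least 10 min apart (normal 8–12 s). Latency scored at jump or paw lick. %MPE = (test−control)/(40−control)×100. Analog given s.c. before nicotine; at least 8 mice per dose; % effect at highest dose.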

Test [6] deals with Mus musculus. Put plainly: Antagonism of nicotine-induced seizures in sc dosed ICR mouse. Format: functional. In outline: as §1
Test [7] relates to Mus musculus. Put plainly: Antagonism of nicotine-induced antinociceptive effect in mouse at 30 mg/kg, sc by tail flick assay. Format: functional. More on the design: scale not given: the % may be the effect or the level left. Particulars: route subcutaneous. The method in brief:
as §2

The subject of test [8] is Mus musculus. Put plainly: Antagonism of nicotine-induced effect in mouse at 30 mg/kg, sc by hot plate assay. Particulars: route subcutaneous. More on the design: scale not given: the % may be the effect or the level left. Format: functional. The method in brief:
as §3

Neuronal acetylcholine receptor subunit alpha-7, sequence (Q05941 whole entry): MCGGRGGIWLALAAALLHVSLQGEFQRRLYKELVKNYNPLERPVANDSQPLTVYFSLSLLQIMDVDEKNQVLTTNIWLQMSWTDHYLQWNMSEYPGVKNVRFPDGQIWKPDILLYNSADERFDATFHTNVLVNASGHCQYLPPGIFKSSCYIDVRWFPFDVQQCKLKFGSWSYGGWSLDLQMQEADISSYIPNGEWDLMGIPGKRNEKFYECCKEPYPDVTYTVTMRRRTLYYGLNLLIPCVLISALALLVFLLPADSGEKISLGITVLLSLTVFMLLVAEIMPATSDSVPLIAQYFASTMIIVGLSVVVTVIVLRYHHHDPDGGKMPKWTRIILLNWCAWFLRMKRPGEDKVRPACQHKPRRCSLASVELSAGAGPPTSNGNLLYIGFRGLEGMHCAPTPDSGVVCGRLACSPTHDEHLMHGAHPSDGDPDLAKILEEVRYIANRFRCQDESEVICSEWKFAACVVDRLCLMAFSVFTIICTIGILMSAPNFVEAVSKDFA

As for `CCN1C[C@]2(COC(=O)c3ccccc3N3C(=O)C(C)[C@H](C)C3=O)CC[C@H](OC)C34C2[C@H](OC)[C@](O)(C13)[C@@]1(O)C[C@H](OC)[C@H]2C[C@@H]4[C@@H]1[C@H]2OC` (stereo partly drawn), the Ki in test [1] amounted to 0.00246 µM; in test [2], 0.321 µM. In addition, the figures for the Activity in the test on Mus musculus [3] and in the test on Mus musculus [5] were 0% and 25%, respectively. In the test with Mus musculus [4], the AD50 amounted to 7 mg/kg.
For the compound `CCN1C[C@]2(COC(=O)c3ccccc3N3C(=O)C[C@H](C)C3=O)CC[C@H](OC)[C@@]34[C@@H]5C[C@H]6[C@H](OC)[C@@H]5[C@](O)(C[C@@H]6OC)[C@](O)([C@@H](OC)[C@H]23)[C@@H]14` [METHYLLYCACONITINE], affinity in test [2] was put at a Ki of 0.739 µM. In addition, the values for the AD50 in the test on Mus musculus [6] and in the test with Mus musculus [4] were 2 mg/kg and 12 mg/kg, respectively. The compound further displayed an Activity with Mus musculus [5] of 15%.
Take `CCN1C[C@]2(COC(=O)c3ccccc3N3C(=O)C[C@@H](C)C3=O)CC[C@H](OC)[C@@]34[C@@H]5C[C@H]6[C@H](OC)[C@@H]5[C@](O)(C[C@@H]6OC)[C@](O)([C@@H](OC)[C@H]23)[C@@H]14`: in test [2], affinity was put at a Ki of 0.352 µM. In addition, the Activity came to 40% in the test on Mus musculus [3], 10% in the test with Mus musculus [7] and 0% in the test with Mus musculus [8].
As for `CCN1C[C@]2(COC(=O)c3ccccc3N3C(=O)CC(C)(C)C3=O)CC[C@H](OC)C34C2[C@H](OC)[C@](O)(C13)[C@@]1(O)C[C@H](OC)[C@H]2C[C@@H]4[C@@H]1[C@H]2OC`, the Ki in test [1] amounted to 0.00178 µM; in test [2] it was 0.602 µM. Also, the AD50 amounted to 10 mg/kg in the test on Mus musculus [6] and 1.8 mg/kg with Mus musculus [4]. The Activity with Mus musculus [5] was 13%.
